Laboratory results reported in ChEMBL document CHEMBL5370647 (J Med Chem, 2023).
≈ marks a conversion by molar mass, not a printed value.

How the values were obtained:
[1] = test system: Mycobacterium tuberculosis; experiment: Antitubercular activity against non-replicating Mycobacterium tuberculosis H37Rv expressing luxCDAB assessed as inhibition of bacterial growth incubated for 7 days under hypoxia conditions followed by incubation in normoxia conditions for 5 days by luminescence based analysis; format: functional; conditions: 288 h, time 12 day
TGF-beta receptor type-1 = molecular target: T1, TGF-beta receptor type-1 (Homo sapiens, UniProt P36897); experiment: Binding affinity to wild type human partial length TGFBR1 (D179 to M503 residues) expressed in bacterial expression system by KINOMEscan assay
T1 sequence (P36897 whole entry): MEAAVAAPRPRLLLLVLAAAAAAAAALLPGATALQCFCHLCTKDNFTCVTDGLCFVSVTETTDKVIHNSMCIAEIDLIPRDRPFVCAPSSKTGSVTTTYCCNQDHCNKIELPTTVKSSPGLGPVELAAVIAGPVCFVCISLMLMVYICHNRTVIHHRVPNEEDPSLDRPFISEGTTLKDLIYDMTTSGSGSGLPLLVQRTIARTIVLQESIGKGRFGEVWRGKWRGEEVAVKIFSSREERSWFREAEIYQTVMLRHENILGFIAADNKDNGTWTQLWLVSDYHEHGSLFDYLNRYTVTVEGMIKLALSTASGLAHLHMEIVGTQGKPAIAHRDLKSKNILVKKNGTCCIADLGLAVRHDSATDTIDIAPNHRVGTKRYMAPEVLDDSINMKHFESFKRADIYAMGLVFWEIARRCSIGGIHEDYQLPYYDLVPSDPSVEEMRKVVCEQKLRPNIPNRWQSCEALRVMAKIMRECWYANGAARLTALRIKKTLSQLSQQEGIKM

[2] = Metabolic stability of the compound in CD-1 mouse liver microsomes assessed as parent compound remaining at 5 uM preincubated for 5 mins followed by NADPH addition and measured after 30 mins by LC-TOF/MS analysis; format: ADME, Microsome; conditions: time 35 min, read-out: Stability
Procedure, shortened: (§1)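 Mouse liver microsomes incubated with compound in the presence of NADPH. Read-out is % parent compound remaining after 30 min.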

[3] = Metabolic stability of the compound in CD-1 mouse liver microsomes at 5 uM by LC-TOF/MS analysis; format: ADME, Microsome; procedure, shortened: as §1
[4] = test system: Mycobacterium tuberculosis; experiment: Antitubercular activity against non-replicating Mycobacterium tuberculosis H37Rv constitutively expressing GFP assessed as inhibition of bacterial growth incubated for 7 days under hypoxic condition followed by incubation in aerobic conditions for 1 to 5 days by spot assay; format: functional; conditions: time 8-12 day
[5] = test system: Mycobacterium tuberculosis; experiment: Antitubercular activity against Mycobacterium tuberculosis H37Rv constitutively expressing GFP assessed as inhibition of bacterial growth at 20 uM incubated for 7 days by fluorescence based analysis; format: functional; conditions: 168 h, time 7 day
[6] = test system: Mycobacterium tuberculosis; experiment: Antitubercular activity against replicating Mycobacterium tuberculosis H37Rv constitutively expressing GFP assessed as inhibition of bacterial growth under normoxia conditions incubated for 3 weeks by spot assay; format: functional; conditions: 504 h

SMILES	MIC50 [1]	MIC90 [1]	Kd (TGF-beta receptor type-1)	remaining at 0.5 h, 5 µM [2]	Stability [3]	also measured
Cc1cccc(-c2nc(Oc3ccc4scnc4c3)c3ccccc3n2)n1	< 0.3 µM	0.3 µM (≈ 0.111 µg/mL)	> 10 µM	–	–	–
c1ccc2c(Nc3ccncc3)nc(-c3cnccn3)nc2c1	1 µM (≈ 0.3 µg/mL)	> 10 µM	–	–	–	–
Cc1cccc(-c2nc(Nc3ccc4ncoc4c3)c3ccccc3n2)n1	0.3 µM (≈ 0.106 µg/mL)	5 µM (≈ 1.77 µg/mL)	–	–	–	–
COc1cncc(-c2nc(Nc3ccncc3)c3ccccc3n2)n1	5 µM (≈ 1.65 µg/mL)	> 10 µM	–	–	–	–
Cc1cccc(-c2nc(Nc3ccc4ncsc4c3)c3ccccc3n2)n1	< 0.3 µM	1.3 µM (≈ 0.48 µg/mL)	–	–	–	–
Cn1ccc(-c2nc(Nc3ccncc3)c3ccccc3n2)n1	> 10 µM	> 10 µM	–	–	–	–
Cc1cccc(-c2nc(Nc3ccc4nn[nH]c4c3)c3ccccc3n2)n1	1.3 µM (≈ 0.459 µg/mL)	5 µM (≈ 1.77 µg/mL)	> 10 µM	–	–	–
Fc1cccc(-c2nc(Nc3ccncc3)c3ccccc3n2)n1	1 µM (≈ 0.317 µg/mL)	5 µM (≈ 1.59 µg/mL)	–	18%	Stable	–
COc1ccc2nc(-c3cccc(C)n3)nc(Nc3ccncc3)c2c1	< 1 µM	< 1 µM	–	23%	Stable	–
Cc1cccc(-c2nc(Nc3ccc4nn(C)cc4c3)c3ccccc3n2)n1	< 0.3 µM	1.3 µM (≈ 0.476 µg/mL)	–	–	–	–
Cc1cc(-c2nc(Nc3ccncc3)c3ccccc3n2)cs1	> 10 µM	> 10 µM	–	–	–	–
Cc1cccc(-c2nc(Oc3ccc4ncsc4c3)c3ccccc3n2)n1	< 0.3 µM	0.3 µM (≈ 0.111 µg/mL)	> 10 µM	–	–	–
Cc1cccc(-c2nc(Nc3ccc4nc(C)sc4c3)c3ccccc3n2)n1	< 0.3 µM	0.3 µM (≈ 0.115 µg/mL)	> 10 µM	18%	Stable	–
c1ccc(-c2nc(Nc3ccncc3)c3ccccc3n2)nc1	1 µM (≈ 0.299 µg/mL)	2.5 µM (≈ 0.748 µg/mL)	–	20%	Stable	–
Cc1cccc(-c2nc(Nc3ccc4ccsc4c3)c3ccccc3n2)n1	< 0.3 µM	0.3 µM (≈ 0.111 µg/mL)	> 10 µM	8%	Stable	–
Cc1cccc(-c2nc(N(C)c3ccc4ncsc4c3)c3ccccc3n2)n1	< 0.3 µM	1.3 µM (≈ 0.499 µg/mL)	> 10 µM	–	–	–
Fc1cccc(-c2nc(Nc3ccncc3)c3ccccc3n2)c1	> 10 µM	> 10 µM	–	–	–	–
Cc1cccc(-c2nc(Nc3ccc4c(c3)nnn4C)c3ccccc3n2)n1	< 0.3 µM	1.3 µM (≈ 0.478 µg/mL)	> 10 µM	28%	Stable	–
Cc1cccc(-c2nc(Nc3ccc4nnn(C)c4c3)c3ccccc3n2)n1	< 0.3 µM	0.3 µM (≈ 0.11 µg/mL)	> 10 µM	15%	Stable	–
Cc1cccc(-c2nc(Nc3ccc4c(cnn4C)c3)c3ccccc3n2)n1	< 0.3 µM	1.3 µM (≈ 0.476 µg/mL)	–	9%	Stable	–
FC(F)(F)c1cccc(-c2nc(Nc3ccncc3)c3ccccc3n2)n1	1 µM (≈ 0.367 µg/mL)	5 µM (≈ 1.84 µg/mL)	–	29%	Stable	–
COc1ccc(Nc2nc(-c3cccc(C)n3)nc3ccccc23)cc1	< 0.3 µM	1.3 µM (≈ 0.445 µg/mL)	> 10 µM	–	–	–
CO[C@H]1/C=C/O[C@@]2(C)Oc3c(C)c(O)c4c(O)c(c(/C=N/N5CCN(C)CC5)c(O)c4c3C2=O)NC(=O)/C(C)=C\C=C\[C@H](C)[C@H](O)[C@@H](C)[C@@H](O)[C@@H](C)[C@H](OC(C)=O)[C@@H]1C [RIFAMPIN]	–	–	–	–	–	MIC90 [4]: 0.4 µM (≈ 0.329 µg/mL)
Cn1cncc1-c1ccc2ncnc(Nc3ccc(OCc4ccccc4)cc3)c2c1	–	–	–	–	–	inhibition at 20 µM [5]: > 90%; MIC50 [6]: 5 µM (≈ 2.04 µg/mL); MIC90 [6]: 5 µM (≈ 2.04 µg/mL); MIC90 [4]: 11 µM (≈ 4.48 µg/mL)
Clc1cccc(-c2nc(Nc3ccncc3)c3ccccc3n2)c1	> 10 µM	> 10 µM	–	–	–	–
Cc1cccc(-c2nc(Nc3ccc4[nH]ccc4c3)c3ccccc3n2)n1	1.3 µM (≈ 0.457 µg/mL)	1.3 µM (≈ 0.457 µg/mL)	–	–	–	–
Cc1cccc(-c2nc(Nc3ccc4ncn(C)c4c3)c3ccccc3n2)n1	0.3 µM (≈ 0.11 µg/mL)	> 10 µM	–	–	–	–
